For data set [1], the target named is T1, Beta-secretase 1 (Homo sapiens, UniProt P56817). Put plainly: Inhibition of BACE1 in human SH-SY5Y cells harboring wild type APP695 assessed as increase in AICD level at 3 uM by Western blot method relative to chloroquine. The format is cell-based. The method in brief: (§1)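 APP C-terminal fragments (αCTFs and AICD) were detected by Western blot and scored as band intensity. Compounds were tested at 1, 3 and 10 µM.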
Background: In western blotting, separated proteins are transferred to a membrane and probed.

Data set [2] has as its target T1, Beta-secretase 1. In words: Inhibition of BACE1 in human SH-SY5Y cells harboring wild type APP695 assessed as increase in alphaCTF level at 3 uM by Western blot method relative to chloroquine. The format is cell-based. The method in brief:
as §1

The target of data set [3] is T1, Beta-secretase 1. In words: Inhibition of BACE1 in human SH-SY5Y cells harboring wild type APP695 assessed as reduction in amyloid beta (1 to 40) level after 24 hrs by ELISA method. Type of data set: cell-based. The method in brief: (§2)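 Aβ1-40 and Aβ1-42 levels were measured by ELISA in APPwt-expressing SH-SY5Y cells after compound treatment.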
A general note: An ELISA detects its analyte on a solid surface through an enzyme-linked reagent.

In data set [4] the target is T1, Beta-secretase 1. Put plainly: Inhibition of BACE1 in human SH-SY5Y cells harboring wild type APP695 assessed as reduction in sAPPbeta level up to 5 uM after 24 hrs by DAPI staining based electro-chemiluminescence immunoassay. The format is cell-based.
For data set [5], the target named is Beta-secretase 1 (Mus musculus) (UniProt P56818). In words: Inhibition of BACE1 in C57BL6 mouse primary neuronal cells assessed as accumulation of AICD level up to 5 uM after 24 hrs by DAPI staining based immunofluorescence assay.
Chain of Beta-secretase 1 (Mus musculus) (P56818 whole entry): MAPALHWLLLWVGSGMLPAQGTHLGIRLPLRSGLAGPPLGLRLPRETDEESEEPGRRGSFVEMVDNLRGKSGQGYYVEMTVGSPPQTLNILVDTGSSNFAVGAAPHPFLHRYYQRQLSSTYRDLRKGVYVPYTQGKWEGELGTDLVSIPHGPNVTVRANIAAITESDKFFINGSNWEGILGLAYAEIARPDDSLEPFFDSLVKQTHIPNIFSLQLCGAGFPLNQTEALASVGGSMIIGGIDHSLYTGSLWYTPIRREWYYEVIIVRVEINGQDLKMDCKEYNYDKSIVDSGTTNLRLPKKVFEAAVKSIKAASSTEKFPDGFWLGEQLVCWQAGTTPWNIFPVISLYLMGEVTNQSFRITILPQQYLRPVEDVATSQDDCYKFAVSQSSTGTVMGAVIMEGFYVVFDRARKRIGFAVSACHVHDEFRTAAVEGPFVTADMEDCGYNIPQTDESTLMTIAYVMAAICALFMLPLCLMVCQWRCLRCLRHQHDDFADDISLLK
The subject of data set [6] is Primary neuron. Put plainly: Inhibition of autophagy in C57BL6 mouse primary neuronal cells assessed as increase in p62 expression up to 5 uM after 24 hrs by DAPI staining based immunofluorescence assay. Type of data set: functional. The method in brief: (§3)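 Autophagy markers were quantified against control: p62 expression and lipidation of LC3-I into LC3-II. Accumulation of p62- and LC3-positive vesicles was scored by immunofluorescence. This was done in SY5Y-APPwt cells and primary neurons.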

Data set [7] has as its system SH-SY5Y. In words: Cytotoxicity against human SH-SY5Y cells harboring wild type APP695 assessed as reduction in cell viability after 24 hrs by LDH assay. The format is cell-based.
Data set [8] has as its target T1, Beta-secretase 1. Put plainly: Inhibition of BACE1 in human SH-SY5Y cells harboring wild type APP695 assessed as reduction in amyloid beta (1 to 40) level up to 5 uM after 24 hrs by ELISA. Type of data set: cell-based. The method in brief:
as §2

Data set [9] deals with Beta-secretase 1 (Mus musculus) (UniProt P56818). Put plainly: Inhibition of BACE1 in C57BL6 mouse primary neuronal cells assessed as accumulation of APP-CTF level up to 5 uM after 24 hrs by DAPI staining based immunofluorescence assay.
Data set [10] in a line: Cytotoxicity against C57BL6 mouse primary neuronal cells assessed as reduction in cell viability after 24 hrs by LDH assay. Type of data set: cell-based. Conditions: primary neuron.
The test system of data set [11] is SH-SY5Y. Put plainly: Inhibition of autophagy in human SH-SY5Y cells harboring wild type APP695 assessed as increase in p62 expression up to 5 uM after 24 hrs by DAPI staining based immunofluorescence assay. Type of data set: functional, cell-based. The method in brief:
as §3

The target of data set [12] is T1, Beta-secretase 1. In words: Inhibition of BACE1 in human SH-SY5Y cells harboring wild type APP695 assessed as accumulation of APP-CTF level up to 5 uM after 24 hrs by ELISA. Type of data set: cell-based.
Data set [13] deals with SH-SY5Y. In words: Inhibition of autophagy in human SH-SY5Y cells harboring wild type APP695 assessed as increase in lipidation of LC3-1 to LC3-2 up to 5 uM after 24 hrs by DAPI staining based immunofluorescence assay. The format is functional, cell-based. The method in brief: as §3
The target in data set [14] is T1, Beta-secretase 1. Put plainly: Inhibition of BACE1 in human SH-SY5Y cells harboring wild type APP695 assessed as increase in mature APP level up to 5 uM after 24 hrs by ELISA. The format is cell-based. The conditions noted are these: in the assay text read “by Western blot” for “by ELISA”. The method in brief: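 Full-length APP was resolved and detected with APP-C17 antiserum as two bands. The 110 kDa band is the immature, neosynthesized form and the 115 kDa band is the mature, glycosylated form. Both bands were quantified against the control condition. This was done in SH-SY5Y-APPwt cells and in primary neuronal cultures.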

In data set [15] the target is T1, Beta-secretase 1. Put plainly: Inhibition of recombinant human BACE1 at 10 uM using Mca-S-E-[…]-L-D-AEF-R-K(Dnp)-R-R-NH2 as substrate after 60 mins by fluorescence assay relative to control. The method in brief:
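BACE-1 enzymatic activity was followed by cleavage of the fluorogenic peptide Mca-S-E-V-N-L-D-AE-F-R-K(Dnp)-R-R-NH2.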

For data set [16], the system named is SH-SY5Y. In words: Inhibition of alpha secretase in human SH-SY5Y cells harboring wild type APP695 assessed as increase in sAPPalpha level up to 5 uM after 24 hrs by DAPI staining based electro-chemiluminescence immunoassay. Type of data set: cell-based.
For data set [17], the system named is Primary neuron. In words: Inhibition of autophagy in C57BL6 mouse primary neuronal cells assessed as increase in lipidation of LC3-1 to LC3-2 up to 5 uM after 24 hrs by DAPI staining based immunofluorescence assay. The format is functional. The method in brief: as §3
The target of data set [18] is Beta-secretase 1 (Mus musculus) (UniProt P56818). Put plainly: Inhibition of BACE1 in C57BL6 mouse primary neuronal cells assessed as increase in mature APP level up to 5 uM after 24 hrs by DAPI staining based immunofluorescence assay relative to control.
Data set [19] deals with T1, Beta-secretase 1. In words: Inhibition of BACE1 in human SH-SY5Y cells harboring wild type APP695 assessed as reduction in amyloid beta (1 to 42) level up to 5 uM after 24 hrs by ELISA. The format is cell-based. The method in brief: as §2
Data set [20] addresses T1, Beta-secretase 1. Put plainly: Inhibition of BACE1 in human SH-SY5Y cells harboring wild type APP695 assessed as accumulation of AICD level up to 5 uM after 24 hrs by ELISA. The format is cell-based.
Data set [21] deals with T1, Beta-secretase 1. Put plainly: Inhibition of BACE1 in human SH-SY5Y cells harboring wild type APP695 assessed as increase in AICD level at 3 uM by Western blot method relative to untreated control. Type of data set: cell-based. The method in brief:
as §1

Data set [22] has as its target T1, Beta-secretase 1. In words: Inhibition of BACE1 in human SH-SY5Y cells harboring wild type APP695 assessed as increase in alphaCTF level at 3 uM by Western blot method relative to untreated control. The format is cell-based. The method in brief: as §1

SMILES strings stand for the structures. pIC50: −log10 of the molar value. Calls of active or inactive are those of the source. The rule behind the calls is not given here.

T1 sequence (P56817 whole entry, the tested form may be a part): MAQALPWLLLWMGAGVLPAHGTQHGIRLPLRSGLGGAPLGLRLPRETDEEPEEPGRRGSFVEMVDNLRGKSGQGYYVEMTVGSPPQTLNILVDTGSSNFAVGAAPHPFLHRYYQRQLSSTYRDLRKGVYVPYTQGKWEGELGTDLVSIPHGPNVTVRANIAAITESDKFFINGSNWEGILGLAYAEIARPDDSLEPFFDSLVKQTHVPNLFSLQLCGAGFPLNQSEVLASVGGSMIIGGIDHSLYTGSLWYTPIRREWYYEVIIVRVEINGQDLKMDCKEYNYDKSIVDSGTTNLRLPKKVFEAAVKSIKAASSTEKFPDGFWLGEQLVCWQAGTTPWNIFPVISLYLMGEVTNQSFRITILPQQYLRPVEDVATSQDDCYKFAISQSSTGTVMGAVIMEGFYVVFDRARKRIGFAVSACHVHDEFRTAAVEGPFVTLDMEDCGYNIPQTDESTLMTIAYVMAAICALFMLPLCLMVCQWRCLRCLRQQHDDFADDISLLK

For the compound `CN(C)Cc1ccccc1-c1ccc(NCCN2CCCCC2)c(OCCN2CCCCC2)c1`, the fold change (FC) at Beta-secretase 1 [1] was found to be 4.8; on Beta-secretase 1 [2], 5. The pIC50 on Beta-secretase 1 [3] is 5.85.
In the case of `CN(C)Cc1ccccc1-c1ccc(NCCCN2CCCCC2)cc1`, the figures for the fold change (FC) at Beta-secretase 1 [1] and at Beta-secretase 1 [2] were 0.8 and 0.9, respectively. In addition, the pIC50 at Beta-secretase 1 [3] is 5.41.
On to `CN(C)Cc1ccc(-c2ccc(NCCCN3CCCCC3)c(OCCN3CCCCC3)c2)cc1`, for which the values for the fold change (FC) on Beta-secretase 1 [1] and at Beta-secretase 1 [2] were 2.5 and 2.1, respectively. In addition, the pIC50 on Beta-secretase 1 [3] was 5.82.
With `CN(C)Cc1ccccc1-c1ccc(NCCCN2CCCCC2)c(OCCC2CCCCC2)c1`, the inhibition entry on Beta-secretase 1 [4], at Beta-secretase 1 [8], in the data set with SH-SY5Y [16] and at Beta-secretase 1 [19] was “Active” throughout. In addition, the inhibition entry (in data set [5]; in the data set on Primary neuron [6]; in data set [9]; with SH-SY5Y [11]; at Beta-secretase 1 [12]; with SH-SY5Y [13]) was “inactive” each time. Besides, the inhibition result (at Beta-secretase 1 [14]; in the data set with Primary neuron [17]; in data set [18]; on Beta-secretase 1 [20]) was “inactive” in each case. For the same compound, the Activity result (with SH-SY5Y [7]; in data set [10]) was “Non-Toxic” in each case. Further, the fold change (FC) at Beta-secretase 1 [1] and on Beta-secretase 1 [2] was 0.1 in each case. Further, the inhibition at Beta-secretase 1 [15] is less than 10%. At Beta-secretase 1 [3], the pIC50 was 5.68.
For `c1ccc(-c2ccc(NCCCN3CCCCC3)c(OCCN3CCCCC3)c2)c(CN2CCCCC2)c1`, the fold change (FC) on Beta-secretase 1 [1] came to 2.7; at Beta-secretase 1 [2] it was 4.3. The pIC50 on Beta-secretase 1 [3] is 5.59.
In the same order, the values of `c1ccc(-c2ccc(NCCCN3CCCCC3)c(OCCN3CCCCC3)c2)c(CN2CCOCC2)c1` are 1.7, 3.1 and 5.55.
Consider `CN(C)Cc1ccccc1-c1ccc(NCCN2CCCCC2)c(OCCCN2CCCCC2)c1`, for which the results for the fold change (FC) on Beta-secretase 1 [1] and on Beta-secretase 1 [2] were 3.4 and 4.5, respectively. For the same compound, at Beta-secretase 1 [3], the pIC50 is 5.70.
The corresponding values for `c1ccc(-c2cccc(OCCN3CCCCC3)c2)cc1` are 0.2, 0.1 and 5.04.
The corresponding values for `CN(C)Cc1ccccc1-c1ccc(NCCCCN2CCCCC2)c(OCCN2CCCCC2)c1` are 3, 4.2 and 5.77.
`CN(C)Cc1ccn(-c2ccc(NCCCN3CCCCC3)c(OCCN3CCCCC3)c2)c1`: the fold change (FC) at Beta-secretase 1 [1] was 2; at Beta-secretase 1 [2], 3.6. For the same compound, the negative-log IC50 (pIC50) on Beta-secretase 1 [3] was 5.30.
Regarding `Oc1c(CN2CCCC2)cc(Nc2ccnc3cc(Cl)ccc23)cc1CN1CCCC1`, the figures for the fold change (FC) at Beta-secretase 1 [1] and at Beta-secretase 1 [2] were 2.5 and 2.1, respectively. In addition, the negative-log IC50 (pIC50) on Beta-secretase 1 [3] was 5.29.
In the case of `CN1CCN(Cc2ccccc2-c2ccc(NCCCN3CCCCC3)c(OCCN3CCCCC3)c2)CC1`, the values for the fold change (FC) on Beta-secretase 1 [1] and on Beta-secretase 1 [2] were 3.7 and 5.1, respectively. Further, at Beta-secretase 1 [3], the pIC50 was 5.59.
As to `CN(C)Cc1ccccc1-c1ccc(NCCCN2CCCCC2)c(OCCCN2CCCCC2)c1`, the fold change (FC) at Beta-secretase 1 [21] turned out to be 30; on Beta-secretase 1 [1] it was 5.1; on Beta-secretase 1 [22], 50; at Beta-secretase 1 [2], 4.5. In addition, on Beta-secretase 1 [3], the pIC50 is 5.68.
As for `c1ccc(-c2ccc(NCCCN3CCCCC3)c(OCCN3CCCCC3)c2)cc1`, the fold change (FC) at Beta-secretase 1 [1] was 2.1; at Beta-secretase 1 [2], 2.4. Also, the pIC50 on Beta-secretase 1 [3] is 5.28.
In the same order, the values of `c1cc(-c2ccc(NCCCN3CCCCC3)c(OCCN3CCCCC3)c2)ccc1CN1CCCCC1` are 2.5, 2.6 and 5.68.
Turning to `CN(C)Cc1ccccc1-c1ccc(NCCN2CCCCC2)c(OCCCCN2CCCCC2)c1`, the results for the fold change (FC) at Beta-secretase 1 [1] and at Beta-secretase 1 [2] were 4.8 and 4.4, respectively.
Turning to `c1cc(CN2CCCCC2)cc(-c2ccc(NCCCN3CCCCC3)c(OCCN3CCCCC3)c2)c1`, the fold change (FC) at Beta-secretase 1 [1] worked out at 2.6; on Beta-secretase 1 [2] it was 3.3. Moreover, the pIC50 on Beta-secretase 1 [3] is 5.37.
Turning to `CN(C)Cc1ccccc1-c1cccc(OCCN2CCCCC2)c1`, the fold change (FC) stood at 0.7 on Beta-secretase 1 [1] and 0.6 at Beta-secretase 1 [2]. For the same compound, the pIC50 on Beta-secretase 1 [3] was 5.82.
Regarding `CC(C)CN(CCCN1CCN(CCCNc2nc3ccccc3[nH]2)CC1)CC(C)C`, the fold change (FC) at Beta-secretase 1 [1] was 1.8; at Beta-secretase 1 [2], 1.3. On Beta-secretase 1 [3], the pIC50 was 5.77.

As usually defined, the pIC50 is −log10 of the IC50, conventionally taken in molar units. The inhibition is the share of the control response that was lost under treatment.
